The subject of series [1] is Klebsiella pneumoniae. Briefly: Potentiation of(Z)-4-((bis(2-hydroxyethyl)amino)methyl)-7-((1-(4-methoxyphenyl)-3-oxo-3-(thiazol-2-yl)prop-1-en-2-yl)oxy)-2H-chromen-2-one-induced antibacterial activity against Klebsiella pneumoniae assessed as (Z)-4-((bis(2-hydroxyethyl)amino)methyl)-7-((1-(4-methoxyphenyl)-3-oxo-3-(thiazol-2-yl)prop-1-en-2-yl)oxy)-2H-chromen-2-one MIC. Format: functional.

The test system of series [2] is Staphylococcus aureus. Briefly: Antibacterial activity against Staphylococcus aureus by microbroth dilution method. Format: functional.
Series [3] deals with Enterococcus faecalis. Briefly: Potentiation of (Z)-4-((bis(2-hydroxyethyl)amino)methyl)-7-((1-(4-methoxyphenyl)-3-oxo-3-(thiazol-2-yl)prop-1-en-2-yl)oxy)-2H-chromen-2-one-induced antibacterial activity against Enterococcus faecalis assessed as (Z)-4-((bis(2-hydroxyethyl)amino)methyl)-7-((1-(4-methoxyphenyl)-3-oxo-3-(thiazol-2-yl)prop-1-en-2-yl)oxy)-2H-chromen-2-one MIC. Format: functional.

Series [4] relates to Escherichia coli. Briefly: Antibacterial activity against Escherichia coli by microbroth dilution method. Type of series: functional. In general terms: In broth dilution the organism is exposed to a series of concentrations in liquid medium.
For series [5], the system named is Klebsiella pneumoniae. Briefly: Antibacterial activity against Klebsiella pneumonia by microbroth dilution method. Type of series: functional.
The test system of series [6] is Pseudomonas aeruginosa. Briefly: Antibacterial activity against Pseudomonas aeruginosa by microbroth dilution method. Type of series: functional.
Series [7] relates to Escherichia coli. Briefly: Potentiation of (Z)-4-((bis(2-hydroxyethyl)amino)methyl)-7-((1-(4-methoxyphenyl)-3-oxo-3-(thiazol-2-yl)prop-1-en-2-yl)oxy)-2H-chromen-2-one-induced antibacterial activity against Escherichia coli assessed as (Z)-4-((bis(2-hydroxyethyl)amino)methyl)-7-((1-(4-methoxyphenyl)-3-oxo-3-(thiazol-2-yl)prop-1-en-2-yl)oxy)-2H-chromen-2-one MIC. Format: functional.

Series [8] concerns Acinetobacter baumannii. Briefly: Antibacterial activity against Acinetobacter baumannii by microbroth dilution method. Type of series: functional.
For series [9], the system named is Staphylococcus aureus. Briefly: Antibacterial activity against Staphylococcus aureus ATCC 29213 by microbroth dilution method. Format: functional.
Series [10] relates to Staphylococcus aureus. Briefly: Antibacterial activity against methicillin-resistant Staphylococcus aureus N315 by microbroth dilution method. Format: functional. Put shortly:
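Minimum inhibitory concentration against MRSA N315 determined by micro broth dilution in microdilution plates.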

Series [11] concerns Staphylococcus aureus. Briefly: Antibacterial activity against Staphylococcus aureus ATCC 25923 by microbroth dilution method. Format: functional.
The subject of series [12] is Pseudomonas aeruginosa. Briefly: Antibacterial activity against Pseudomonas aeruginosa ATCC 27853 by microbroth dilution method. Format: functional.
Series [13] concerns Staphylococcus aureus. Briefly: Potentiation of (Z)-4-((bis(2-hydroxyethyl)amino)methyl)-7-((1-(4-methoxyphenyl)-3-oxo-3-(thiazol-2-yl)prop-1-en-2-yl)oxy)-2H-chromen-2-one-induced antibacterial activity against methicillin resistant Staphylococcus aureus N315 assessed as (Z)-4-((bis(2-hydroxyethyl)amino)methyl)-7-((1-(4-methoxyphenyl)-3-oxo-3-(thiazol-2-yl)prop-1-en-2-yl)oxy)-2H-chromen-2-one MIC. Type of series: functional.

Series [14] concerns Escherichia coli. Briefly: Antibacterial activity against Escherichia coli ATCC 25922 by microbroth dilution method. Format: functional.
Series [15] deals with Enterococcus faecalis. Briefly: Antibacterial activity against Enterococcus faecalis by microbroth dilution method. Format: functional.
For series [16], the system named is Staphylococcus aureus. Briefly: Bactericidal activity against methicillin-resistant Staphylococcus aureus assessed as decrease in viable cells at 4 times MIC measured after 2 hrs by time kill assay. Format: functional. Put shortly: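 Time-kill kinetics against MRSA at 4 × MIC. Viable cells were counted as CFU/mL over time, including the 2 h point.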
The test system of series [17] is Staphylococcus aureus. Briefly: Synergistic antibacterial activity against methicillin resistant Staphylococcus aureus N315 assessed as fractional inhibitory concentration index in presence of norfloxacin. Format: functional.
Series [18] concerns DNA. Briefly: Binding affinity to methicillin-resistant Staphylococcus aureus DNA assessed as compound-DNA interaction causing DNA replication blockage by neutral red uptake assay. Type of series: nucleic-acid assay.
In series [19] the test system is Enterococcus faecalis. Briefly: Potentiation of norfloxacin-induced antibacterial activity against Enterococcus faecalis assessed as norfloxacin MIC. Type of series: functional.
The subject of series [20] is DNA. Briefly: Binding affinity to methicillin-resistant Staphylococcus aureus DNA assessed as maximum absorption peak at 260 nm by UV-vis spectroscopy. Type of series: nucleic-acid assay.
In series [21] the test system is Escherichia coli. Briefly: Potentiation of norfloxacin-induced antibacterial activity against Escherichia coli assessed as norfloxacin MIC. Format: functional.
In series [22] the test system is RAW264.7. Briefly: Cytotoxicity against mouse RAW264.7 cells assessed as effect on cell viability up to 500 ug/ml by MTT assay. Format: cell-based. The settings on record: dose <=500 µg/ml. Put shortly: (§1)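 MTT viability assay on human hepatocyte LO2 cells and RAW 264.7 cells. The test hybrid was applied over a rising concentration series up to 500. The read-out was the percentage of living cells.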

The subject of series [23] is Klebsiella pneumoniae. Briefly: Additive antibacterial activity against Klebsiella pneumoniae assessed as fractional inhibitory concentration index in presence of norfloxacin. Format: functional.
Series [24] deals with Klebsiella pneumoniae. Briefly: Potentiation of norfloxacin-induced antibacterial activity against Klebsiella pneumoniae assessed as norfloxacin MIC. Format: functional.
Series [25] concerns Staphylococcus aureus. Briefly: Antibacterial activity against methicillin-resistant Staphylococcus aureus up to 50 ug/ml measured after 7 passages by resistance development assay. Type of series: functional, organism-based. As to conditions: dose microg/ml <=50.
Series [26] has as its system Cell membrane. Briefly: Induction of membrane permeabilization in methicillin resistant Staphylococcus aureus at 12 times MIC measured after 60 mins by propidium iodide staining based fluorescence assay. Put shortly: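 PI–DNA fluorescence intensity was followed over time up to and beyond 60 min, compared with an untreated control.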
In series [27] the test system is Enterococcus faecalis. Briefly: Indifferent antibacterial activity against Enterococcus faecalis assessed as fractional inhibitory concentration index in presence of norfloxacin. Type of series: functional.
Series [28] has as its system Escherichia coli. Briefly: Additive antibacterial activity against Escherichia coli assessed as fractional inhibitory concentration index in presence of norfloxacin. Type of series: functional.
The subject of series [29] is L02. Briefly: Cytotoxicity against human L02 cells assessed as effect on cell viability up to 500 ug/ml by MTT assay. The settings on record: dose <=500 µg/ml. Type of series: cell-based. Put shortly:
as §1
In general terms: Tetrazolium assays rely on reduction of a dye to a coloured formazan, in cell work by metabolically active cells.

The test system of series [30] is DNA. Briefly: Binding affinity to methicillin-resistant Staphylococcus aureus DNA assessed as decrease in absorption of compound-DNA complex by UV-vis spectroscopy. Type of series: nucleic-acid assay.

A word on the MIC: it is the lowest concentration that inhibits growth of the organism.

≈ marks a conversion by molar mass, not a printed value. Calls of active or inactive are those of the source. The calls are words filed in the database; no cut-off is given here.

Take `CCn1cc(C(=O)O)c(=O)c2cc(F)c(N3CCNCC3)cc21` [NORFLOXACIN]: the MIC in series [1] was 0.203 10^-3mM; in series [2] it was 6 µM (≈ 1.92 µg/mL); in [3], 0.781 10^-3mM; in [4] it was 50 µM (≈ 16 µg/mL); in [5], 13 µM (≈ 4.15 µg/mL); in series [6] it was 25 µM (≈ 7.98 µg/mL). The MIC in [7] is 0.781 10^-3mM; in [8] it was 25 µM (≈ 7.98 µg/mL); in series [9] it was 6 µM (≈ 1.92 µg/mL); in [10], 25 µM (≈ 7.98 µg/mL); in series [11], 3 µM (≈ 0.958 µg/mL); in [12] it was 3 µM (≈ 0.958 µg/mL). Further, the values for the MIC in series [13], in [14] and in series [15] were 0.781 10^-3mM, 25 µM (≈ 7.98 µg/mL) and 25 µM (≈ 7.98 µg/mL), respectively.

On to `COc1ccc(/C=C(\Oc2ccc3c(CN(CCO)CCO)cc(=O)oc3c2)C(=O)c2nccs2)cc1`, for which the Activity in series [16] is reported as below 10 CFU/ml; in series [22], “Non-Toxic”; in [29], “Non-Toxic”. Moreover, the “fractional inhibitory concentration index (FICI)” value in [17] is listed as 0.45; in [23] it was 0.58; in series [27], 1.34; in series [28], 0.51. The result in [18], in series [20], in series [25], in series [26] and in [30] was Active. Besides, the MIC in [19] was 1.906 10^-3mM; in series [2], 61 µM (≈ 31.9 µg/mL); in [4], 15 µM (≈ 7.84 µg/mL); in series [5], 61 µM (≈ 31.9 µg/mL); in [6], 122 µM (≈ 63.8 µg/mL); in series [21], 0.234 10^-3mM. For the same molecule, the minimum inhibitory concentration (MIC) is 0.953 10^-3mM in [24]; 244 µM (≈ 128 µg/mL) in series [8]; 122 µM (≈ 63.8 µg/mL) in [9]; 4 µM (≈ 2.09 µg/mL) in series [10]; 122 µM (≈ 63.8 µg/mL) in series [11]; 244 µM (≈ 128 µg/mL) in series [12]. Besides, the MIC in series [14] was 244 µM (≈ 128 µg/mL); in [15], 61 µM (≈ 31.9 µg/mL).
